Here are results for 18 compounds from ChEMBL document CHEMBL1944608, “Design, synthesis and biological evaluation of novel 2-methylpyrimidine-4-ylamine derivatives as inhibitors of Escherichia coli pyruvate dehydrogenase complex E1” (Bioorg Med Chem, 2012).

The subject of one assay is Alternaria alternata. Put plainly: Antifungal activity against Alternaria alternata Keissler assessed as inhibition of mycelium growth at 100 ug/ml after 48 hrs. The class given is functional. As to conditions: read-out: GI. In short, it runs like this:
(§1)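 Poisoned-agar mycelial growth test. Compound mixed into medium and poured into dishes. Once solidified, plates were inoculated with a 5 mm mycelium disk, inverted and incubated at 28 °C for 48 h. Medium without sample served as blank. Mycelial elongation radius was measured in triplicate. Inhibition (%) = [(C − T)/C] × 100, where C and T are the mean mycelial diameters of the blank and the treated plates.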

The next assay relates to Botrytis cinerea. Put plainly: Antifungal activity against Botryotinia fuckeliana assessed as inhibition of mycelium growth at 100 ug/ml after 48 hrs. In kind it is functional. As to conditions: read-out: GI. In short, it runs like this:
as §1

The test system of another assay is Alternaria solani. As to the kind of experiment: Antifungal activity against Alternaria solani assessed as inhibition of mycelium growth at 100 ug/ml after 48 hrs. As to conditions: read-out: GI. The class given is functional. In short, it runs like this: as §1
Another assay deals with Rhizoctonia solani. Put plainly: Antifungal activity against Rhizoctonia solani assessed as inhibition of mycelium growth at 100 ug/ml after 48 hrs. In kind it is functional. As to conditions: read-out: GI. In short, it runs like this: as §1
Assay [1] in a line: Antifungal activity against Colletotrichum orbiculare assessed as inhibition of mycelium growth at 100 ug/ml after 48 hrs. The class given is functional. The method in brief:
as §1

The next assay relates to Fusarium graminearum. Put plainly: Antifungal activity against Gibberella zeae assessed as inhibition of mycelium growth at 100 ug/ml after 48 hrs. The class given is functional. As to conditions: read-out: GI. The method in brief:
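Poisoned-medium plate test: compound mixed into molten medium and poured into dishes; once set, each plate was seeded with a 5 mm mycelium disk, inverted, and held at 28 °C for 48 h. The blank control was medium without sample, and tests were run in triplicate. Mycelial diameter was measured, and inhibition was taken as I = [(C − T)/C] × 100%, with C the mean blank diameter and T the mean treated diameter.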

Assay [2] can be described thus: Inhibition of Escherichia coli PDHC-E1 expressed in Escherichia coli TB1 using 2,6-dichlorophenolindophenol as substrate after 3 mins. The method in brief:
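MBP-fusion enzyme was expressed in E. coli TB1 grown in LB with 2% glucose and ampicillin at 37 °C to A600 0.6–0.8, then induced with 0.5 mM IPTG for 7 h at 25 °C. Protein was purified by MBP affinity to >95% purity and quantified by Bradford. The assay buffer was 50 mM K3PO4 pH 7.2 with 2.0 mM pyruvate substrate and 0.8 mM 2,6-DCIP. Enzyme and inhibitor were preincubated 3 min at 37 °C, and then ThDP was added to start the reaction. DCIP reduction was read at 600 nm. IC50 was obtained by fitting initial rates against varied inhibitor concentration to the Hill equation.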

As a reminder, the IC50 is the concentration at which inhibition is half-maximal.

As to `Cc1ncc(Cn2cc(COc3ccc([N+](=O)[O-])cc3Cl)nn2)c(N)n1`, the inhibition of growth at 100 µg/mL in the assay on Alternaria alternata turned out to be 36%; with Botrytis cinerea it was 44%; in the assay with Alternaria solani, 20%; with Rhizoctonia solani, 31%; in the assay with Fusarium graminearum, 0%. Moreover, the growth inhibition (GI) in assay [1] was determined as 57%.
`Cc1ncc(Cn2cc(COc3ccc(Cl)c(C)c3)nn2)c(N)n1`: the IC50 in assay [2] amounted to 26.2 µM.
As to `CC1COC(Cn2cncn2)(c2ccc(Oc3ccc(Cl)cc3)cc2Cl)O1` (configuration not stated) [DIFENOCONAZOLE], the inhibition of growth at 100 µg/mL in the assay on Alternaria alternata was 100%; in the assay with Botrytis cinerea it was 96%; in the assay on Alternaria solani it was 100%; with Rhizoctonia solani it was 100%; with Fusarium graminearum it was 98%. Besides, the growth inhibition (GI) in assay [1] stood at 97%.
Regarding `Cc1ncc(Cn2cc(COc3ccc(C(=O)O)cc3)nn2)c(N)n1`, the inhibition of growth at 100 µg/mL in the assay on Alternaria alternata stood at 57%; with Botrytis cinerea, 67%; with Alternaria solani, 33%; in the assay with Rhizoctonia solani, 0%; with Fusarium graminearum, 21%. For the same compound, in assay [1], the growth inhibition (GI) worked out at 42%.
`Cc1ncc(Cn2nnc(COc3ccccc3)c2I)c(N)n1`: the inhibition of growth at 100 µg/mL in the assay with Alternaria alternata turned out to be 23%; in the assay with Botrytis cinerea it was 88%; in the assay with Alternaria solani, 57%; in the assay on Rhizoctonia solani, 96%; in the assay on Fusarium graminearum it was 59%. The compound also yielded an IC50 in assay [2] of 19.6 µM. The growth inhibition (GI) in assay [1] is 45%.
Consider `Cc1ncc(Cn2cc(COc3ccc(Cl)cc3Cl)nn2)c(N)n1`, for which the IC50 in assay [2] is 18.7 µM.
As to `Cc1ccc(Cl)c(OCc2cn(Cc3cnc(C)nc3N)nn2)c1`, the midpoint of inhibition in assay [2], the IC50, lay at 29 µM.
In assay [2], `Cc1ncc(Cn2cc(COc3ccc(F)cc3Cl)nn2)c(N)n1` showed an IC50 of 43.3 µM.
Turning to `Cc1ncc(Cn2nnc(COc3ccc([N+](=O)[O-])cc3)c2I)c(N)n1`, the inhibition of growth at 100 µg/mL with Alternaria alternata came out at 59%; in the assay with Botrytis cinerea it was 84%; in the assay on Alternaria solani, 66%; in the assay on Rhizoctonia solani, 97%; in the assay on Fusarium graminearum, 68%. Also, half-maximal inhibition in assay [2] (IC50) required 5.33 µM. For the same compound, in assay [1], the growth inhibition (GI) is 35%.
Consider `COC(=O)Cc1ccc(OCc2cn(Cc3cnc(C)nc3N)nn2)cc1`, for which the IC50 in assay [2] was found to be 102 µM.
For `CCOC(=O)c1ccc(OCc2cn(Cc3cnc(C)nc3N)nn2)cc1`, the IC50 in assay [2] came to 28.8 µM.
Regarding `Cc1ncc(Cn2cc(COc3ccc([N+](=O)[O-])cc3)nn2)c(N)n1`, the inhibition of growth at 100 µg/mL in the assay with Alternaria alternata turned out to be 33%; with Botrytis cinerea, 37%; in the assay with Alternaria solani, 24%; in the assay with Rhizoctonia solani, 24%; in the assay on Fusarium graminearum, 0%. Moreover, the growth inhibition (GI) in assay [1] is 43%.
The compound `Cc1ncc(Cn2cc(COc3cccc(C(F)(F)F)c3)nn2)c(N)n1` gave an IC50 in assay [2] of 32.7 µM.
`COc1ccc(OCc2cn(Cc3cnc(C)nc3N)nn2)cc1` showed an IC50 in assay [2] of 81.6 µM.
On to `Cc1ncc(Cn2cc(COc3ccccc3[N+](=O)[O-])nn2)c(N)n1`, for which, in assay [2], half-maximal inhibition (IC50) required 36.3 µM.
As to `Cc1ncc(Cn2cc(COc3ccc([N+](=O)[O-])cc3[N+](=O)[O-])nn2)c(N)n1`, the inhibition of growth at 100 µg/mL in the assay on Alternaria alternata is 0%; with Botrytis cinerea, 54%; with Alternaria solani it was 0%; in the assay on Rhizoctonia solani, 0%; in the assay on Fusarium graminearum, 48%. Besides, the IC50 in assay [2] came out at 11.3 µM. Moreover, the growth inhibition (GI) in assay [1] was 42%.
In the case of `Cc1ncc(Cn2cc(COc3ccc(Cl)cc3)nn2)c(N)n1`, the inhibition of growth at 100 µg/mL was determined as 52% in the assay with Alternaria alternata; 73% in the assay with Botrytis cinerea; 44% in the assay with Alternaria solani; 23% in the assay on Rhizoctonia solani; 51% with Fusarium graminearum. Further, 26.4 µM corresponded to half-maximal inhibition in assay [2] (IC50). In addition, the growth inhibition (GI) in assay [1] amounted to 50%.
`Cc1ncc(Cn2cc(COc3ccccc3)nn2)c(N)n1`: the inhibition of growth at 100 µg/mL in the assay with Alternaria alternata was 43%; with Botrytis cinerea it was 53%; in the assay with Alternaria solani, 25%; in the assay with Rhizoctonia solani, 0%; in the assay on Fusarium graminearum, 0%. Moreover, in assay [1], the growth inhibition (GI) was determined as 40%.
